Reference: article PMC4855511 (Clinical chemistry, 2011)

Legend:
[1] = cited from earlier work
[2] = in vivo, ref [27], [28]; cited from earlier work
GC-A = conditions: ref [15], cited from earlier work
human GC-A [3] = target: T1, human GC-A (Homo sapiens, UniProt P16066); assay: Whole-cell 125I-ANP competition binding, 293-GC-A cells; conditions: IC50 proBNP1–108 / IC50 BNP1–32
T1 sequence (P16066 33-1061): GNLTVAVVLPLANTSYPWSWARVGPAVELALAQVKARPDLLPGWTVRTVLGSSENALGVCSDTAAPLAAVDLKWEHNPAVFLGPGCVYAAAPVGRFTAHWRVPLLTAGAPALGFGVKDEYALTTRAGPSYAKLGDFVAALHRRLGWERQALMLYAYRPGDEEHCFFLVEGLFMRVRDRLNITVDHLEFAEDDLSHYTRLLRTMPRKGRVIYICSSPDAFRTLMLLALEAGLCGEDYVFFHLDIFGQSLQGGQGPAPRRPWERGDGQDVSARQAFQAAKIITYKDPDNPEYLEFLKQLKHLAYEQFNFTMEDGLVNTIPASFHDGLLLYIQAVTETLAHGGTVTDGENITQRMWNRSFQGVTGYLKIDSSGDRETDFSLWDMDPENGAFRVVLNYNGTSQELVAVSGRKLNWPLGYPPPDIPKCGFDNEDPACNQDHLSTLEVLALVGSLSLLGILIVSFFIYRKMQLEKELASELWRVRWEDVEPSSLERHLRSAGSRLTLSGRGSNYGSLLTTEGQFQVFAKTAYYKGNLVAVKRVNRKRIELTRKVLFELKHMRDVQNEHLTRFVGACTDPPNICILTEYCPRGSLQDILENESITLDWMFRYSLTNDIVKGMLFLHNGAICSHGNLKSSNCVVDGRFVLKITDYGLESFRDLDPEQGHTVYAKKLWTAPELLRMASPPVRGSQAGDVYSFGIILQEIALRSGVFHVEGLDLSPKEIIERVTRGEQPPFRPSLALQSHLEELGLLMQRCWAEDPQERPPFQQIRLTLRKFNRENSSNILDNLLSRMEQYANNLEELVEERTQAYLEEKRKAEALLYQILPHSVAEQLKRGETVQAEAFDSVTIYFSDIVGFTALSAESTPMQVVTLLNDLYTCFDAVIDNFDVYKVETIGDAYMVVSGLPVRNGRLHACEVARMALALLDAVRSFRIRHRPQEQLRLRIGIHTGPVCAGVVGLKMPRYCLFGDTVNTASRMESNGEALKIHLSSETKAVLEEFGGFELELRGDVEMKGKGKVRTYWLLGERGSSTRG
Outline: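 293-GC-A cells on poly-d-lysine, at 75%–90% confluence, held 1–2 h at 37 °C in DMEM with 0.2% BSA. Incubated 1 h at 4 °C with ¹²⁵I-ANP in 1% BSA binding medium, with or without increasing unlabeled peptide. Washed twice with ice-cold PBS, lysed in 1 mol/L NaOH, γ-counted. B/Bo plotted against log competitor to give IC50. Triplicates in 3 experiments.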

[4] = Proteolytic inactivation by human kidney membranes with GC-A receptor bioassay; assay type: in vitro ADME
human GC-A [5] = target: T1, human GC-A; assay: Cellular cGMP elevation in HEK293 cells stably expressing human GC-A; assay type: cell-based
Outline: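 HEK293 cells stably expressing human GC-A, held serum-free 4–12 h to 75%–90% confluence. Preincubated 10 min at 37 °C in DMEM with 1 mmol/L IBMX and 25 mmol/L HEPES pH 7.4, then exposed 3 min to increasing peptide in the same medium. Stopped with ice-cold 80% ethanol; dried supernatant assayed for cGMP by RIA. Triplicates in 3 separate assays; EC50 with 95% CI.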

In the case of “B-type natriuretic peptide [BNP, reference compound]”, the Half-life in rats ([1]; rat, in vivo) is given as 1 min and the Half-life in humans [2] is given as 20 min.
For “glycosylated proBNP1–108: glycosylated version of human proBNP1–108 studied in cited literature”, the “Half-life in rats compared with nonglycosylated proBNP1–108” value ([1]; result in words, ref [26]) is given as “longer half-life” and the “Potency on activation of GC-A, glycosylated versus nonglycosylated” value (GC-A; result in words) is given as “no significant difference”.
In the case of “proBNP1–108: recombinant human 108-residue BNP prohormone with N-terminal His6-tag and rTEV site, expressed in E. coli”, the “Fold higher IC50 than BNP1–32 on GC-A” value (human GC-A [3]) is reported as “approximately 35 fold”, the “Fold longer half time for degradation by human kidney membranes than BNP1–32” value [4] is reported as 2.7 fold and the “Fold longer time for complete inactivation than BNP1–32” value [4] is reported as 6 fold. For the same substance, the “Fold reduced potency compared with BNP1–32” value (GC-A; cGMP in human endothelial and vascular smooth muscle cells) was 6- to 8 fold, the “Fold greater EC50 than BNP1–32 on GC-A” value (human GC-A [5]; EC50 proBNP1–108 / EC50 BNP1–32) was “approximately 13 fold” and the “Maximal stimulation of GC-A” value (human GC-A [5]; result in words) was “near-maximum activities”.
